According to ChEMBL document CHEMBL4689842, “EUbOPEN Chemogenomics Library wave 1” (2021):

Tested on: Fibroblast
Assay: Multiplex assay against human fibroblast
Format: toxicity, cell-based
Summary of the method: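 Compound was added to live cells that had been stained at seeding with Hoechst33342, BioTracker Green Microtubule Cytoskeleton Dye, MitoTracker Red and Annexin V Alexa Fluor 680, and imaging followed on a CQ1 microscope at 37°C and 5% CO2. CellPathfinder machine-learning gating divided cells into Hoechst high-intensity objects or normal cells, normal cells into healthy, pyknosed or fragmented nuclei, and pyknosed cells into mitotic or apoptotic. Tubulin, mitochondrial-mass and membrane-permeability phenotypes are per cents of healthy-nucleus cells.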

[1] = 12 h, 1 µM, compound concentration 1 uM, replicate 1
[2] = 12 h, 1 µM, compound concentration 1 uM, replicate 2
[3] = 12 h, 10 µM, compound concentration 10 uM, replicate 1
[4] = 12 h, 10 µM, compound concentration 10 uM, replicate 2
[5] = 24 h, 1 µM, compound concentration 1 uM, replicate 1
[6] = 24 h, 1 µM, compound concentration 1 uM, replicate 2
[7] = 24 h, 10 µM, compound concentration 10 uM, replicate 1
[8] = 24 h, 10 µM, compound concentration 10 uM, replicate 2
[9] = 48 h, 1 µM, compound concentration 1 uM, replicate 1
[10] = 48 h, 1 µM, compound concentration 1 uM, replicate 2
[11] = 48 h, 10 µM, compound concentration 10 uM, replicate 1
[12] = 48 h, 10 µM, compound concentration 10 uM, replicate 2

Compound: CN(C)C(=O)/C(C#N)=C/c1ccc(-c2nc3cnc4[nH]ccc4c3n2C2CCCCC2)o1
- Population Apoptotic (%) [1]: 67%
- Population Fragmented Nuclei (%) [1]: 27%
- Population Healthy Nuclei (%) [1]: 43%
- Population Hoechst High Intensity Objects (%) [1]: 19%
- Population Membrane Permeable-Phenotype (%) [1]: 26%
- Population Mitochondria Different-Phenotype (%) [1]: 17%
- Population Mitotic Cells (%) [1]: 32%
- Population Normal (%) [1]: 80%
- Population Pyknosed Nuclei (%) [1]: 29%
- Population Tubulin-Different-Phenotype (%) [1]: 36%
- Total Cell Count [1]: 131
- Population Apoptotic (%) [2]: 57%
- Population Fragmented Nuclei (%) [2]: 4%
- Population Healthy Nuclei (%) [2]: 87%
- Population Hoechst High Intensity Objects (%) [2]: 2%
- Population Membrane Permeable-Phenotype (%) [2]: 2%
- Population Mitochondria Different-Phenotype (%) [2]: 6%
- Population Mitotic Cells (%) [2]: 42%
- Population Normal (%) [2]: 97%
- Population Pyknosed Nuclei (%) [2]: 7%
- Population Tubulin-Different-Phenotype (%) [2]: 24%
- Total Cell Count [2]: 75
- Population Apoptotic (%) [3]: 51%
- Population Fragmented Nuclei (%) [3]: 28%
- Population Healthy Nuclei (%) [3]: 38%
- Population Hoechst High Intensity Objects (%) [3]: 61%
- Population Membrane Permeable-Phenotype (%) [3]: 22%
- Population Mitochondria Different-Phenotype (%) [3]: 11%
- Population Mitotic Cells (%) [3]: 48%
- Population Normal (%) [3]: 38%
- Population Pyknosed Nuclei (%) [3]: 32%
- Population Tubulin-Different-Phenotype (%) [3]: 65%
- Total Cell Count [3]: 515
- Population Apoptotic (%) [4]: 18%
- Population Fragmented Nuclei (%) [4]: 20%
- Population Healthy Nuclei (%) [4]: 62%
- Population Hoechst High Intensity Objects (%) [4]: 54%
- Population Membrane Permeable-Phenotype (%) [4]: 13%
- Population Mitochondria Different-Phenotype (%) [4]: 63%
- Population Mitotic Cells (%) [4]: 81%
- Population Normal (%) [4]: 45%
- Population Pyknosed Nuclei (%) [4]: 17%
- Population Tubulin-Different-Phenotype (%) [4]: 70%
- Total Cell Count [4]: 91
- Population Apoptotic (%) [5]: 43%
- Population Fragmented Nuclei (%) [5]: 34%
- Population Healthy Nuclei (%) [5]: 46%
- Population Hoechst High Intensity Objects (%) [5]: 14%
- Population Membrane Permeable-Phenotype (%) [5]: 33%
- Population Mitochondria Different-Phenotype (%) [5]: 5%
- Population Mitotic Cells (%) [5]: 56%
- Population Normal (%) [5]: 85%
- Population Pyknosed Nuclei (%) [5]: 19%
- Population Tubulin-Different-Phenotype (%) [5]: 41%
- Total Cell Count [5]: 141
- Population Apoptotic (%) [6]: 54%
- Population Fragmented Nuclei (%) [6]: 5%
- Population Healthy Nuclei (%) [6]: 84%
- Population Hoechst High Intensity Objects (%) [6]: 4%
- Population Membrane Permeable-Phenotype (%) [6]: 2%
- Population Mitochondria Different-Phenotype (%) [6]: 10%
- Population Mitotic Cells (%) [6]: 45%
- Population Normal (%) [6]: 95%
- Population Pyknosed Nuclei (%) [6]: 9%
- Population Tubulin-Different-Phenotype (%) [6]: 36%
- Total Cell Count [6]: 81
- Population Apoptotic (%) [7]: 35%
- Population Fragmented Nuclei (%) [7]: 27%
- Population Healthy Nuclei (%) [7]: 25%
- Population Hoechst High Intensity Objects (%) [7]: 61%
- Population Membrane Permeable-Phenotype (%) [7]: 28%
- Population Mitochondria Different-Phenotype (%) [7]: 18%
- Population Mitotic Cells (%) [7]: 64%
- Population Normal (%) [7]: 38%
- Population Pyknosed Nuclei (%) [7]: 47%
- Population Tubulin-Different-Phenotype (%) [7]: 64%
- Total Cell Count [7]: 606
- Population Apoptotic (%) [8]: 44%
- Population Fragmented Nuclei (%) [8]: 28%
- Population Healthy Nuclei (%) [8]: 53%
- Population Hoechst High Intensity Objects (%) [8]: 54%
- Population Membrane Permeable-Phenotype (%) [8]: 12%
- Population Mitochondria Different-Phenotype (%) [8]: 49%
- Population Mitotic Cells (%) [8]: 55%
- Population Normal (%) [8]: 45%
- Population Pyknosed Nuclei (%) [8]: 17%
- Population Tubulin-Different-Phenotype (%) [8]: 45%
- Total Cell Count [8]: 125
- Population Apoptotic (%) [9]: 52%
- Population Fragmented Nuclei (%) [9]: 33%
- Population Healthy Nuclei (%) [9]: 37%
- Population Hoechst High Intensity Objects (%) [9]: 15%
- Population Membrane Permeable-Phenotype (%) [9]: 24%
- Population Mitochondria Different-Phenotype (%) [9]: 8%
- Population Mitotic Cells (%) [9]: 47%
- Population Normal (%) [9]: 84%
- Population Pyknosed Nuclei (%) [9]: 29%
- Population Tubulin-Different-Phenotype (%) [9]: 46%
- Total Cell Count [9]: 143
- Population Apoptotic (%) [10]: 100%
- Population Fragmented Nuclei (%) [10]: 24%
- Population Healthy Nuclei (%) [10]: 72%
- Population Hoechst High Intensity Objects (%) [10]: 10%
- Population Membrane Permeable-Phenotype (%) [10]: 14%
- Population Mitochondria Different-Phenotype (%) [10]: 5%
- Population Mitotic Cells (%) [10]: 0%
- Population Normal (%) [10]: 89%
- Population Pyknosed Nuclei (%) [10]: 2%
- Population Tubulin-Different-Phenotype (%) [10]: 24%
- Total Cell Count [10]: 119
- Population Apoptotic (%) [11]: 37%
- Population Fragmented Nuclei (%) [11]: 28%
- Population Healthy Nuclei (%) [11]: 28%
- Population Hoechst High Intensity Objects (%) [11]: 62%
- Population Membrane Permeable-Phenotype (%) [11]: 30%
- Population Mitochondria Different-Phenotype (%) [11]: 11%
- Population Mitotic Cells (%) [11]: 62%
- Population Normal (%) [11]: 37%
- Population Pyknosed Nuclei (%) [11]: 42%
- Population Tubulin-Different-Phenotype (%) [11]: 57%
- Total Cell Count [11]: 650
- Population Apoptotic (%) [12]: 57%
- Population Fragmented Nuclei (%) [12]: 31%
- Population Healthy Nuclei (%) [12]: 57%
- Population Hoechst High Intensity Objects (%) [12]: 43%
- Population Membrane Permeable-Phenotype (%) [12]: 9%
- Population Mitochondria Different-Phenotype (%) [12]: 9%
- Population Mitotic Cells (%) [12]: 42%
- Population Normal (%) [12]: 56%
- Population Pyknosed Nuclei (%) [12]: 11%
- Population Tubulin-Different-Phenotype (%) [12]: 62%
- Total Cell Count [12]: 307
